NSD2 inh – NSD2 histone methyltransferase inhibitors, primary screen, biochemical, AlphaScreen, single concentration, set 2 | NSD2 peptide methylation, 120 min | 0.54% of 310,000 active | Histone-lysine N-methyltransferase NSD2 (Homo sapiens), O96028 | inhibition, % at 12.5 µM; in the data active = inhibition above about 50%
LEDGF integ inh – blockers of LEDGF/p75-dependent integrase strand transfer – biochemical, TR-FRET, high throughput, primary screen; AID 743269, 2014; 0.64% of 370,000 active; HIV-1 integrase (with human LEDGF/p75); inhibition, % at 3.7 µM; TR-FRET IN-LEDGF/p75 DNA integration, Eu/Cy5;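 active = inhibition above the screen-wide mean plus 3 SD, cut at about 13% in these data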;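 also: signal is the Cy5 over europium emission ratio at 671 and 618 nm; 0% = plate median of compound wells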
TDP2 absorb – human TDP2 enzyme inhibitors, primary screen, biochemical, epi absorbance, recombinant enzyme. Tyrosyl-DNA phosphodiesterase 2 (Homo sapiens), O95551. T5PNP hydrolysis, p-nitrophenol absorbance 415 nm. inhibition, % at 12.8 µM. 0.34% of 370,000 active. AID 720702, 2013;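 active = inhibition above the mean of all tested compounds plus 3 SD, set per campaign, cut at about 25% in these data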;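 also: 0% = DMSO with enzyme and 100% = buffer with substrate but no TDP2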
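Assay system: Recombinant human TDP2 | Quantity: 120 nM TDP2 per well | Incubation: 2 h at 37 °C | Signal: Epi absorbance | Evaluation: Percent inhibition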
MBD2 DNA inh – inhibitors of MBD2 binding to methylated DNA, primary screen, biochemical, TR-FRET, DNA-binding domain, human; Methyl-CpG-binding domain protein 2 (Homo sapiens), Q9UBB5; MBD2 binding to methylated oligonucleotide; inhibition, % at 4.4 µM; 0.31% of 370,000 active; AID 686964, 2013; in the data active = inhibition above about 13%
Target sequence (Q9UBB5 whole entry, looked up, the tested form may be a part): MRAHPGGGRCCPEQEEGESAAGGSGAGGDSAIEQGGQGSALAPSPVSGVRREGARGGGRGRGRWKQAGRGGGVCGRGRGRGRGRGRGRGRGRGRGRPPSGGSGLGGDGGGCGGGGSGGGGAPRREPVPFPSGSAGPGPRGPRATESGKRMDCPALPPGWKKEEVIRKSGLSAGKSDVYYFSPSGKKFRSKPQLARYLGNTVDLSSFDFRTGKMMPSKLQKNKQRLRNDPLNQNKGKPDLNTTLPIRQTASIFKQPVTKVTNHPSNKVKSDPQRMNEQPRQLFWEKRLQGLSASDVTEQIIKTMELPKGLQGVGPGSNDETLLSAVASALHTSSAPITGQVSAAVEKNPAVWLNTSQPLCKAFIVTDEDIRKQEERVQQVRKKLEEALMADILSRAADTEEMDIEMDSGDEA
UHRF1 MBD2 ctr – UHRF1 methylated DNA binding inhibitors, primary screen, counter-screen for MBD2 inhibitor project, biochemical, TR-FRET, human UHRF1, single concentration; AID 687016, 2013; UHRF1 binding to methylated oligo; inhibition, % at 4.4 µM; 0.75% of 370,000 active; in the data active = inhibition above about 21%;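 also: UHRF1 SRA domain binding a hemimethylated CpG hairpin DNA probe; 0% = median of test compound wells and 100% = reference inhibitor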
CASP6 VEID inh – human caspase-6 inhibitors, primary screen, biochemical, VEID-R110 fluorescence, single point, set 2 | inhibition, % at 12.5 µM | purified caspase-6, Z-VEID-R110 cleavage fluorescence | 0.53% of 350,000 active | P55212;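 active = mean inhibition across replicates at least about 35%, with every replicate also reaching that limit, limit read from the data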;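 also: 0% = median of neutral control wells and 100% = no fluorescence left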
IN multimer up – HIV-1 IN multimer formation enhancers, counter-screen for LEDGF/p75 integration inhibitor project, biochemical, TR-FRET; shares compounds with LEDGF integ inh; TR-FRET HIV-1 integrase multimerization; activation, % at 7.7 µM; 17% of 2,000 active; AID 1053131, 2014; in the data active = activation above about 8.9%
TRFRET interf – TR-FRET optical interference artefacts, confirmation, artefact control for LEDGF/p75-dependent integration inhibitor project, biochemical, HIV-1 IN multimerization. inhibition, % at 7.7 µM. TR-FRET optical interference counterscreen. 2,000 tested, under 10 active. shares compounds with LEDGF integ inh;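 active = inhibition above the mean over all tested compounds plus 3 SD, which no compound reached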;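 also: 0% = integrase with antibodies and DMSO and 100% = antibodies without integrase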
LEDGF integ conf – inhibitors of HIV-1 IN-LEDGF/p75 DNA integration, confirmation, biochemical, TR-FRET; shares compounds with LEDGF integ inh; inhibition, % at 3.7 µM; TR-FRET LEDGF/p75-dependent HIV-1 integration; 36% of 2,000 active; in the data active = inhibition above about 14%
Alpha artifact – AlphaScreen signal interference with preloaded methylated product, dose response, artefact control for NSD2 inhibitor project, biochemical, cherry-picked samples. AlphaScreen artifact counterscreen, preloaded methylated H4 peptide. AID 1053174, 2014. AC35, µM (top dose mostly 10 µM), for the others: at the highest dose activity change, negative = signal loss. shares compounds with NSD2 inh. 9.4% of 1,500 active; call rule not given here
Active calls of the source: *; i = inactive; / = no result shown. Rows were chosen to be rich in hits. Some 1.9% of all compounds tested hit in one or more screens of this group.

SMILES	NSD2 inh	LEDGF integ inh	TDP2 absorb	MBD2 DNA inh	UHRF1 MBD2 ctr	CASP6 VEID inh	IN multimer up	TRFRET interf	LEDGF integ conf	Alpha artifact
O=C1C=CC(=O)c2c(O)c(N3CCN(CCOCCO)CC3)c(Br)c(O)c21	81*	50*	24	10	40*	97*	99*	-352	83*	-8%
COc1cc(C(=S)N2CCOCC2)ccc1OC(=O)c1ccc(Br)cc1	3	-2	-7	2	-1	4	/	/	/	/
O=C1C=CC2=C3c4cc(O)c(O)cc4CC3(O)COC2=C1O (configuration not stated)	/	90*	4	35*	56*	85*	68*	-342	93*	/
COC1=C(N)C(=O)c2nc(C)ccc2C1=O	189*	20*	21	-2	9	56*	0	2	44*	-1%
Oc1ccc(-c2cn3c(n2)SCC3)cc1O	105*	52*	10	4	4	/	72*	-258	58*	8.1µM*
CCCCNC(=O)C[C@@H]1C(=O)N(CCc2ccc(Cl)cc2)/C2=C/CCCCC[C@@]21C(=O)OCC	/	0	6	-2	-2	/	/	/	/	/
O=C(C[C@@H]1C=C[C@H](NS(=O)(=O)c2ccccc2)[C@H](CO)O1)NCCN1CCCCC1	/	/	/	/	/	-16	/	/	/	/
C/C(=N/Nc1ncc(Br)cn1)c1ccc(Br)cc1	-2	2	-6	-1	-3	2	/	/	/	/
CC1=NN(c2ccc(C(=O)O)cc2)C(=O)/C1=C/c1ccc(-c2ccccc2F)o1	/	/	/	/	/	17	/	/	/	/
N=C1/C(=C\c2coc3ccccc3c2=O)C(=O)N=C2SC(c3ccncc3)=NN12	98*	25*	10	-4	-6	41*	0	-1	62*	-3%
CC(C)NC(=O)Nc1ccc2c(c1)C(=O)N(C)[C@H]1CC[C@@H](CC(=O)Nc3ccccc3)O[C@H]1CO2	/	/	/	/	/	1	/	/	/	/
O=C(C[C@H]1C[C@@H]2c3cc(NC(=O)NC4CCCCC4)ccc3O[C@@H]2[C@H](CO)O1)NCCc1ccccc1	/	/	/	/	/	2	/	/	/	/
CC1NC(=O)NC1CCCCCC(=O)Nc1ccc(F)c(Cl)c1 (configuration not stated)	103*	74*	5	-4	-2	-6	1	-3	92*	3.8µM*
O=C(N/N=C\c1c(O)ccc2ccccc12)c1ccc(S(=O)(=O)N2CCCCC2)cc1	-4	41*	-7	-7	1	/	0	1	-5	/
CCCNC(=O)[C@H]1[C@H](CO)[C@H]2Cn3c(ccc(-c4ccccc4F)c3=O)[C@H]2N1C(C)=O	/	/	/	/	/	0	/	/	/	/
CC(C)NC(=O)N1[C@H](CN(C)C(=O)c2cccnc2)[C@@H](c2ccccc2)[C@@H]1CO	/	/	/	/	/	0	/	/	/	/
O=C(O)c1ccc(NS(=O)(=O)c2ccc3c(c2)C2C=CCC2C(c2ccccc2F)N3)cc1 (configuration not stated)	159*	43*	13	4	13	47*	17*	-61	33*	-2%
Cc1ccc(-c2nc(NCc3ccc(F)cc3)n(S(C)(=O)=O)n2)cc1	-1	14*	8	-4	0	-2	-1	4	-5	/
CC1=NN(c2ccccc2)C(=O)C1C(=O)c1ccccc1 (configuration not stated)	12	-3	9	-1	-8	1	/	/	/	/
C[C@H]1CN([C@@H](C)CO)C(=O)Cc2cc(NC(=O)c3ccncc3)ccc2O[C@H]1CN(C)C	/	/	/	/	/	0	/	/	/	/
O=C(CSc1nc2ccccc2o1)N/N=C/c1ccc(O)c(O)c1	116*	17*	-20	-3	4	63*	62*	-221	73*	2.2µM*
Cc1ccc(-n2c(SCC(=O)N/N=C/c3ccccc3OCC(=O)O)nc3ccccc3c2=O)cc1	9	68*	12	-2	-2	18	0	-1	3	/
O=C(O)c1cccc(-n2cccc2/C=C2/NC(=O)N(c3ccc(Cl)cc3)C2=O)c1	141*	83*	-2	101*	103*	84*	36*	-129	81*	2.1µM*
CC1(C)Cc2c(c(-c3ccco3)[nH]c(=O)c2C#N)CS1	94*	18*	3	-1	15	/	-1	5	23*	0%
COc1ccc(C2C(C(C)=O)=C(C)N=c3s/c(=C\c4ccco4)c(=O)n32)c(OC)c1 (configuration not stated)	12	15*	1	-2	-3	/	-1	7	0	/
CN(C)S(=O)(=O)c1cccc(C(=O)Nc2ccccc2[N+](=O)[O-])c1	4	-2	3	6	3	-1	/	/	/	/
CCOc1ccc(C(=O)NCC(=O)OCc2cc([N+](=O)[O-])cc3c2OCOC3)cc1OCC	1	2	6	2	-3	4	/	/	/	/
CCc1nc(SCC(=O)N2CCc3ccccc32)c2oc3ccccc3c2n1	/	14*	9	-5	0	-1	0	-3	-1	/
OC[C@@H]1[C@@H](c2ccccc2)[C@@H](CNCC2CCC2)N1CC1CC1	/	/	/	/	/	0	/	/	/	/
